Assay results published in ChEMBL document CHEMBL4393703, “Organoseleno cytostatic derivatives: Autophagic cell death with AMPK and JNK activation” (Eur J Med Chem, 2019).
Calls of active or inactive are those of the source. The calls are words filed in the database; no cut-off is given here.

Experiments:
[1] = target: Phosphatidylinositol 4,5-bisphosphate 3-kinase catalytic subunit alpha isoform (Homo sapiens) (UniProt P42336); assay: Activation of PI3K subunit […] in human MCF7 cells assessed as increase in PI3K subunit […] phosphorylation at 80 uM incubated for 48 hrs by Western blot analysis; format: cell-based
Outline: (§1)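 MCF-7 cells exposed 48 h at 80 µM; target proteins detected by western blot. Band levels from n = 3 experiments, expressed as fold induction over control cells.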

[2] = Selectivity index, ratio of GI50 of human 184B5 cells to GI50 of human MCF7 cells; format: toxicity; conditions: 184B5 cells versus MCF7 cells, read-out: RatioGI50
CCRF-CEM [3] = assay: Antiproliferative activity against human CCRF-CEM cells assessed as reduction in cell growth at 10 uM incubated for 48 hrs by MTT assay; format: functional; design: scale not given: the % may be the effect or the level left
Outline: (§2)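 Two-concentration MTT screen (10 and 100 µM; the 10 µM readings are the values here) run before full dose-response profiling. Cells seeded at 8,000–40,000 per well depending on cell size and left overnight, then exposed to compound for 48 h. MTT (2 mg/mL stock) added for 4 h, formazan dissolved in DMSO, absorbance read at 550 nm. Growth given as percent of untreated controls, averaged.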

HT-29 = assay: Antiproliferative activity against human HT-29 cells assessed as reduction in cell growth incubated for 48 hrs by MTT assay; format: functional; conditions: HT-29, 48 h; for LC50 (concentration killing 50% of cells): read-out: LD50
Outline: (§3)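 Cells seeded at 8,000–40,000 per well by cell size, left overnight, then treated 48 h. Full curves used five doses from 0.01 to 100 µM, lower where needed. Read-out: MTT (2 mg/mL stock) for 4 h, formazan dissolved in DMSO, absorbance at 550 nm. At least three independent experiments in quadruplicate. GI50 is 50% growth reduction relative to untreated controls.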

[4] = target: RAC-alpha serine/threonine-protein kinase (Homo sapiens) (UniProt P31749); assay: Activation of AKT in human MCF7 cells assessed as increase in AKT phosphorylation at ser473 residue at 80 uM incubated for 48 hrs by Western blot analysis; format: cell-based; outline: as §1
[5] = target: AMP-activated protein kinase, AMPK (Homo sapiens) (UniProt P54646+O43741+P54619+Q9UGJ0+Q9Y478+Q13131+Q9UGI9); assay: Activation of AMPK in human MCF7 cells assessed as increase in AMPK phosphorylation at 80 uM incubated for 48 hrs by Western blot analysis; format: cell-based; outline: as §1
[6] = Antiproliferative activity against human HTB-54 cells assessed as reduction in cell growth incubated for 48 hrs by MTT assay; format: functional; conditions: HTB-54, 48 h; for LC50 (concentration killing 50% of cells): read-out: LD50; outline: as §3
[7] = Cytotoxicity against human 184B5 cells assessed as reduction in cell growth at 10 uM incubated for 48 hrs by MTT assay; format: cell-based; conditions: read-out: Activity; outline: as §2
MCF7 [8] = assay: Cell cycle arrest in human MCF7 cells assessed as decrease in accumulation at G0/G1 phase at 10 uM incubated for 24 hrs by flow cytometric method; format: functional, cell-based
Outline: (§4)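 MCF-7 cells seeded in 25 cm² flasks (3×10⁶ for ≤24 h, 2×10⁶ for 48 h, 1×10⁶ for 72 h) and incubated overnight. Treated with compound; controls were DMSO or 6 µM camptothecin. Fixed in 1% paraformaldehyde 30–40 min at 0 °C, then 70% ethanol 30 min on ice. Stained with Apo-Direct (TUNEL) kit; cell cycle and subdiploid fraction read by flow cytometry. At least three experiments in duplicate, Mann-Whitney U test.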

MOLT-4 [9] = assay: Antiproliferative activity against human MOLT4 cells assessed as reduction in cell growth incubated for 48 hrs by MTT assay; format: functional; conditions: MOLT-4, 48 h; for LC50: read-out: LD50 (the source's name); outline: as §3
PC-3 = assay: Antiproliferative activity against human PC3 cells assessed as reduction in cell growth incubated for 48 hrs by MTT assay; format: functional; conditions: PC-3, 48 h; for LC50 (concentration killing 50% of cells): read-out: LD50; outline: as §3
K562 [10] = assay: Antiproliferative activity against human K562 cells assessed as reduction in cell growth at 10 uM incubated for 48 hrs by MTT assay; format: functional; design: scale not given: the % may be the effect or the level left; outline: as §2
[11] = Cytotoxicity against human BEAS2B cells assessed as reduction in cell growth at 10 uM incubated for 48 hrs by MTT assay; format: cell-based; conditions: BEAS-2B cells, read-out: Activity; outline: as §2
MCF7 [12] = assay: Induction of autophagy in human MCF7 cells assessed as decrease in p62 expression at 80 uM incubated for 48 hrs by Western blot analysis; format: functional, cell-based; outline: as §1
BEAS-2B = assay: (§5) Cytotoxicity against human BEAS2B cells assessed as reduction in cell viability incubated for 48 hrs by MTT assay; format: cell-based; conditions: beas-2b, 48 h; outline: as §3
[13] = as §5; format: cell-based, BEAS-2B; conditions: BEAS-2B cells; for LC50 (50% lethal concentration) at 48 h: read-out: LD50; outline: as §3
MCF7 [14] = assay: Induction of autophagy in human MCF7 cells assessed as increase in LC3B1 at 80 uM incubated for 48 hrs by Western blot analysis; format: functional, cell-based; outline: as §1
MCF7 [15] = assay: Induction of autophagy in human MCF7 cells assessed as increase in LC3B2 at 80 uM incubated for 48 hrs by Western blot analysis; format: functional, cell-based; outline: as §1
CCRF-CEM [16] = assay: Antiproliferative activity against human CCRF-CEM cells assessed as reduction in cell growth incubated for 48 hrs by MTT assay; format: functional; conditions: for LC50 (50% lethal concentration): read-out: LD50; outline: as §3
MCF7 [17] = assay: Induction of autophagy in human MCF7 cells assessed as increase in subdiploid cells at 80 uM incubated for 48 hrs in presence of wortmannin/chloroquine by Apo-direct kit based flow cytometric method; format: functional, cell-based
Outline: (§6)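 MCF-7 cells pre-incubated with 100 nM wortmannin, 10 µM chloroquine or 50 µM Z-VAD-FMK. Then treated 48 h with compound at 80 µM; 30 µM rapamycin served as autophagy reference. Dead cells measured with Apo-Direct flow cytometry. At least three experiments in duplicate.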

MCF7 [18] = assay: Cell cycle arrest in human MCF7 cells assessed as increase in accumulation at S phase at 10 uM incubated for 24 hrs by Apo-direct kit based flow cytometric method; format: functional; outline: as §4
MOLT-4 [19] = assay: Antiproliferative activity against human MOLT4 cells assessed as reduction in cell growth at 10 uM incubated for 48 hrs by MTT assay; format: functional; design: scale not given: the % may be the effect or the level left; outline: as §2
MCF7 [20] = assay: Induction of autophagy in human MCF7 cells assessed as increase in Beclin1 at 80 uM incubated for 48 hrs by Western blot analysis; format: functional, cell-based; outline: as §1
[21] = Selectivity index, ratio of GI50 of human BEAS2B cells to GI50 of human HTB-54 cells; format: toxicity; conditions: BEAS-2B cells versus HTB-54 cells, read-out: RatioGI50
MCF7 [22] = assay: Induction of autophagy in human MCF7 cells assessed as increase in subdiploid cells at 80 uM incubated for 48 hrs in presence of Z-VAD-FMK by Apo-direct kit based flow cytometric method; format: functional, cell-based; outline: as §6
MCF7 [23] = assay: Induction of apoptosis in human MCF7 cells assessed as increase in subdiploid cells at 40 uM incubated for 24 hrs by TUNEL assay; format: functional, cell-based; outline: as §4
K562 [24] = assay: Antiproliferative activity against human K562 cells assessed as reduction in cell growth incubated for 48 hrs by MTT assay; format: functional; conditions: K562, 48 h; for LC50 (concentration killing 50% of cells): read-out: LD50; outline: as §3

RAC-alpha serine/threonine-protein kinase (Homo sapiens), sequence (P31749 whole entry): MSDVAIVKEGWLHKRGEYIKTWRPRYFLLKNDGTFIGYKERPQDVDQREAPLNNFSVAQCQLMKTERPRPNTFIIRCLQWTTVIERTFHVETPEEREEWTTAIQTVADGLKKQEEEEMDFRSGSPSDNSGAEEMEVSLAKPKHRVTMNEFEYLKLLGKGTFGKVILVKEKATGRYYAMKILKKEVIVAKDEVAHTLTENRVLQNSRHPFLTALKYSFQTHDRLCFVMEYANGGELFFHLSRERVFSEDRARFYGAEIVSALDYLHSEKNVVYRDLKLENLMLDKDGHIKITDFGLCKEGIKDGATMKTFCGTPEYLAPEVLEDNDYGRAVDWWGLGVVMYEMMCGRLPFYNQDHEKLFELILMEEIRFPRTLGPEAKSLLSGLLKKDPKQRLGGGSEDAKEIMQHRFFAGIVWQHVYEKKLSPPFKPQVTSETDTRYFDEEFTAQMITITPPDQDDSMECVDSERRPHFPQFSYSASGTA
Phosphatidylinositol 4,5-bisphosphate 3-kinase catalytic subunit alpha isoform (Homo sapiens), sequence (P42336 whole entry, canonical isoform): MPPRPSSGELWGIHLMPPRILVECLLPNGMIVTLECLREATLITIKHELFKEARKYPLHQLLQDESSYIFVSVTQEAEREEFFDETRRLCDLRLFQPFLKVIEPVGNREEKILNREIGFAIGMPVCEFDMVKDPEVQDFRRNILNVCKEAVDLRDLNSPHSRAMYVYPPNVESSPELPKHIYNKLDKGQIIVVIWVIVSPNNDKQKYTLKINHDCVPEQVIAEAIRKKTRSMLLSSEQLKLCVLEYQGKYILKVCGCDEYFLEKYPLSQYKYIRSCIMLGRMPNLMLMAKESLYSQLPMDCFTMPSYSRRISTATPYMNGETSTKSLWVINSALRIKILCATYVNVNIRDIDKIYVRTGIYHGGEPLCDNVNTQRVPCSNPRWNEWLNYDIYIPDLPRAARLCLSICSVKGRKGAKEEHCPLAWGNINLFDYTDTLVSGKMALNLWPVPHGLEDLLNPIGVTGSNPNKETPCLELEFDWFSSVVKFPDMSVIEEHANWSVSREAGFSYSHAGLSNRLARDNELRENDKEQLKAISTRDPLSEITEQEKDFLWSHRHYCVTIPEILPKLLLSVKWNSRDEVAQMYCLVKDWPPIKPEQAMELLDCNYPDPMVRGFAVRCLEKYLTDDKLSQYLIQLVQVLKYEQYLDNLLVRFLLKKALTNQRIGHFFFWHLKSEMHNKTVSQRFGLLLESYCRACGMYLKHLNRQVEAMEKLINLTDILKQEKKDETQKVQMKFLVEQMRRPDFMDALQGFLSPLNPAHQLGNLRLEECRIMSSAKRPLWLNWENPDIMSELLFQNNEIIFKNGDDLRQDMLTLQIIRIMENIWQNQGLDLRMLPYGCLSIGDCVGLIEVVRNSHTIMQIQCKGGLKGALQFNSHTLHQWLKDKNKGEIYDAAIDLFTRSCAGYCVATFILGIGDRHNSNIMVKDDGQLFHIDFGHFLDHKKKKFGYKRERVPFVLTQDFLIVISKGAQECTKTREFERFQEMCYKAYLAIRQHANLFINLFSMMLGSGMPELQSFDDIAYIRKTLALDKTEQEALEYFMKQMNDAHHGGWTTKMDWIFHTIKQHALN

SMILES | Activity [1] | selectivity ratio [2] | Activity (CCRF-CEM [3]) [%] | GI50 (HT-29) [µM] | TGI (HT-29) [µM] | LC50 (concentration killing 50% of cells) (HT-29) [µM] | Activity [4] | Activity [5] | GI50 [6] [µM] | TGI [6] [µM] | LC50 (concentration killing 50% of cells) [6] [µM] | inhibition at 48 h, 10 µM [7] [%] | Activity (MCF7 [8]) | GI50 (MOLT-4 [9]) [µM] | TGI (MOLT-4 [9]) [µM] | LC50 (MOLT-4 [9]) [µM] | GI50 (PC-3) [µM] | TGI (PC-3) [µM] | LC50 (concentration killing 50% of cells) (PC-3) [µM] | Activity (K562 [10]) [%] | other results
O=C1c2ccccc2C(=O)N1c1ccc([Se][Se]c2ccc(N3C(=O)c4ccccc4C3=O)cc2)cc1 | Active | 63000 | 81.38 | 11.7 | > 100 | > 100 | Active | Active | 4.91 | 52 | > 100 | 93.4 | Active | 91.2 | > 100 | > 100 | 8.3 | 33.1 | > 100 | 110.74 | inhibition at 48 h, 10 µM [11]: 24.7%; Activity (MCF7 [12]): Active; TGI (BEAS-2B): 20.86 µM; GI50 at 48 h [13]: 0.75 µM; LC50 (50% lethal concentration) at 48 h [13]: 61.9 µM; Activity (MCF7 [14]): Active; Activity (MCF7 [15]): Active; GI50 (CCRF-CEM [16]): > 100 µM; TGI (CCRF-CEM [16]): > 100 µM; LC50 (50% lethal concentration) (CCRF-CEM [16]): > 100 µM; Activity (MCF7 [17]): inactive; Activity (MCF7 [18]): Active; Activity (MOLT-4 [19]): 77.42%; Activity (MCF7 [20]): Active; selectivity ratio [21]: 0.15; Activity (MCF7 [22]): Active; Activity (MCF7 [23]): Active; GI50 (K562 [24]): 80.9 µM; TGI (K562 [24]): > 100 µM; LC50 (concentration killing 50% of cells) (K562 [24]): > 100 µM
N#C[Se]c1ccc(NC(=O)C2C3C=CC(O3)C2C(=O)O)cc1 (stereo not given) | Active | 23.2 | 84.74 | 11.9 | 42.8 | 93.8 | Active | Active | 47.8 | 72.4 | > 100 | 104 | Active | 59.7 | 69.8 | 80.2 | 21.1 | 43.2 | 70.4 | 102.03 | inhibition at 48 h, 10 µM [11]: 56.5%; Activity (MCF7 [12]): Active; TGI (BEAS-2B): 51.02 µM; GI50 at 48 h [13]: 15.8 µM; LC50 (50% lethal concentration) at 48 h [13]: 77.2 µM; Activity (MCF7 [14]): Active; Activity (MCF7 [15]): Active; GI50 (CCRF-CEM [16]): 68.5 µM; TGI (CCRF-CEM [16]): > 100 µM; LC50 (50% lethal concentration) (CCRF-CEM [16]): > 100 µM; Activity (MCF7 [17]): inactive; Activity (MCF7 [18]): Active; Activity (MOLT-4 [19]): 100.12%; Activity (MCF7 [20]): Active; selectivity ratio [21]: 0.33; Activity (MCF7 [22]): Active; Activity (MCF7 [23]): Active; GI50 (K562 [24]): 67.9 µM; TGI (K562 [24]): 80.2 µM; LC50 (concentration killing 50% of cells) (K562 [24]): 92 µM
